Source: ChEMBL document CHEMBL2440064, “Synthesis and biological evaluation of 2-amino-5-aryl-3-benzylthiopyridine scaffold based potent c-Met inhibitors” (Bioorg Med Chem, 2013)
Calls of active or inactive are those of the source. The rule behind the calls is not given here.

Key:
[1] = tested on: SNU-5; test: Antiproliferative activity against human SNU5 cells after 72 hrs; details: SNU-5, 72 h
[2] = biological target: T1, Hepatocyte growth factor receptor (Homo sapiens, UniProt P08581); test: Inhibition of c-Met in human MKN45 cells assessed as inhibition of p44/42 phosphorylation at 0.16 to 20 uM after 2 hrs by Western blotting analysis; type: cell-based; details: MKN-45
In short: (§1)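 Cells grown to exponential phase, treated with compound 2 h at 37°C, lysed in 1× SDS sample buffer, resolved on 10% SDS-PAGE and transferred to nitrocellulose for immunoblotting.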

[3] = biological target: Epidermal growth factor receptor (Homo sapiens, UniProt P00533); test: Inhibition of EGFR (unknown origin) using poly (Glu, Tyr) 4:1 as substrate after 60 mins by ELISA
In short: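 ELISA on wells precoated with 20 µg/mL poly(Glu,Tyr)4:1. Purified kinase with 10 µmol/L ATP in 50 mM HEPES pH 7.4, 50 mM MgCl₂, 0.5 mM MnCl₂, 0.2 mM Na₃VO₄, 1 mM DTT; 1% DMSO vehicle. 60 min at 37°C. Phosphotyrosine detected with PY99 antibody, then HRP anti-mouse IgG and o-phenylenediamine/H₂O₂, A490. Inhibition = [1−(A490/A490 control)]×100%; IC50 from curves.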

[4] = biological target: T1, Hepatocyte growth factor receptor; test: Inhibition of c-Met in gefitinib-resistant human HCC827 cells assessed as inhibition of p44/42 phosphorylation at 0.5 uM after 2 hrs by Western blotting analysis in presence of gefitinib; type: cell-based; in short: as §1

T1 sequence (P08581 whole entry): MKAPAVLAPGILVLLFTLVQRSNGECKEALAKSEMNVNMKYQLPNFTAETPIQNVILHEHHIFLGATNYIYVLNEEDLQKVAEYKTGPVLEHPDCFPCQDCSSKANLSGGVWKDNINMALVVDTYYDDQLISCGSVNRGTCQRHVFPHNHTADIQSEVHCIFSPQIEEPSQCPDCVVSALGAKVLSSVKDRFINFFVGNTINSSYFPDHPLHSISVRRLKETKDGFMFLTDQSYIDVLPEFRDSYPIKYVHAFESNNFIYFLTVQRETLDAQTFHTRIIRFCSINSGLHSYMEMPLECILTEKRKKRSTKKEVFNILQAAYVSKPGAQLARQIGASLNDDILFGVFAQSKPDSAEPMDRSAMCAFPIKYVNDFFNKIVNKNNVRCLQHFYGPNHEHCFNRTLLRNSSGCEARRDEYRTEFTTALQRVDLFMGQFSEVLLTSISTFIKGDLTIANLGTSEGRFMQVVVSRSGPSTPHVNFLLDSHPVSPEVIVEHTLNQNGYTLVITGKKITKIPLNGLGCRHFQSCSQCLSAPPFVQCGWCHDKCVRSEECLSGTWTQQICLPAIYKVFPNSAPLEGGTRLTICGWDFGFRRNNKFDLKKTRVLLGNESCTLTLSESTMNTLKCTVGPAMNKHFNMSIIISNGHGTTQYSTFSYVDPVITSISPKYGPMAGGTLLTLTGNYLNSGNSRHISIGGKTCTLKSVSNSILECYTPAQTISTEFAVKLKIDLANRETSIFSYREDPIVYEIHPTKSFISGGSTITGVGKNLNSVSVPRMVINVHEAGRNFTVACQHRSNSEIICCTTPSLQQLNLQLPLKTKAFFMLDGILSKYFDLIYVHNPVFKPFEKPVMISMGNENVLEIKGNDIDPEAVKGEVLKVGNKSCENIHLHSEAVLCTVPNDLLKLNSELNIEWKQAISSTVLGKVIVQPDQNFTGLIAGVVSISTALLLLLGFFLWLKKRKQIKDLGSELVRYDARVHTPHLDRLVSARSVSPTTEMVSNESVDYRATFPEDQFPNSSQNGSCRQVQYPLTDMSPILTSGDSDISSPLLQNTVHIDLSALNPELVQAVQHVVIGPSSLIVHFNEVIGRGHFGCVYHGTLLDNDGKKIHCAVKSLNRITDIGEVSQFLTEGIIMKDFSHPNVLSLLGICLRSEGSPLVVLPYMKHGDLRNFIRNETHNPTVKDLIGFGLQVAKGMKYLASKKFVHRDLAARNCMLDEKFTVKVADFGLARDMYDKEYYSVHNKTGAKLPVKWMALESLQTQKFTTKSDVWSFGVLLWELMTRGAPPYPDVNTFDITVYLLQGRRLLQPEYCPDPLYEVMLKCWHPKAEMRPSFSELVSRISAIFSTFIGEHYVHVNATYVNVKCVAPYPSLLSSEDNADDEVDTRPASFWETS
Epidermal growth factor receptor, sequence (P00533 whole entry): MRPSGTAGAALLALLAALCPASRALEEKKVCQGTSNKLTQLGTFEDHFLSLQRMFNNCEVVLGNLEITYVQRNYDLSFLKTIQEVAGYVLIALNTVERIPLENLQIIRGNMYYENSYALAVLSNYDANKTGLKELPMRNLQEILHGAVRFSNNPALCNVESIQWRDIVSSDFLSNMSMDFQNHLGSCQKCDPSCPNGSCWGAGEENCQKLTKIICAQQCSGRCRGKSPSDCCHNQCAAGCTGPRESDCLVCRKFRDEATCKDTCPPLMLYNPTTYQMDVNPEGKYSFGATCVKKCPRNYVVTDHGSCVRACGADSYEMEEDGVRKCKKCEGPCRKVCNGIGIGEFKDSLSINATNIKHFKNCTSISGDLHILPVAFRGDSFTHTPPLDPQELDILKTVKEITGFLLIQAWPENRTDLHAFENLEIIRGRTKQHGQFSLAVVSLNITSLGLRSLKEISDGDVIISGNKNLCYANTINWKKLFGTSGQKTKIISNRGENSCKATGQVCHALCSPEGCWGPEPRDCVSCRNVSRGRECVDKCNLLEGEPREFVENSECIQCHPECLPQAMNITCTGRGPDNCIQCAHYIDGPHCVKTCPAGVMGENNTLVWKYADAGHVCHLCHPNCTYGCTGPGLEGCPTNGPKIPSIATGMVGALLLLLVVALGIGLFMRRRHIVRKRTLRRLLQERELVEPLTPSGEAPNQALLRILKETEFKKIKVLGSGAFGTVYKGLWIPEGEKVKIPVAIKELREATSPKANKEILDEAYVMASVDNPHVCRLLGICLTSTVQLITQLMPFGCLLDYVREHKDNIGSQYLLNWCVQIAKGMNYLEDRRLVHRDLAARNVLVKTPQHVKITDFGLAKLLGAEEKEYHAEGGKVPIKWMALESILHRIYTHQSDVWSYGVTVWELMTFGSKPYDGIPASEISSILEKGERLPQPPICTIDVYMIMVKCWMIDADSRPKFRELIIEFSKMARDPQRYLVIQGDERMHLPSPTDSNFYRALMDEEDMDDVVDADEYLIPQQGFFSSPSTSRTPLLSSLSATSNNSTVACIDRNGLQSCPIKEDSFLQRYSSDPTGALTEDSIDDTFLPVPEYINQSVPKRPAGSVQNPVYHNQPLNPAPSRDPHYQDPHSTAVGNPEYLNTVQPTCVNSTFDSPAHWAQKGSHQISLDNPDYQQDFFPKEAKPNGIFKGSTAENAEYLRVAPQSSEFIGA

IC50 [1]: 190 nM | inhibition [2]: Active | IC50 [3]: > 1000 nM | inhibition [4]: Active
Structure (SMILES): C[C@@H](Sc1cc(-c2cnn(C3CCNCC3)c2)cnc1N)c1c(Cl)ccc(F)c1Cl
